ChEMBL document CHEMBL1152250, “Novel and orally active 5-(1,3,4-oxadiazol-2-yl)pyrimidine derivatives as selective FLT3 inhibitors” (Bioorg Med Chem Lett, 2008)
pIC50: −log10 of the molar value.

Tests used:
[1] = Antiproliferative activity against human HMC1 cells expressing FLT3-delta599 mutant after 72 hrs by WST-1 assay; format: functional; conditions: HMC1, 72 h
Method in brief: (§1)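 Cells kept in RPMI1640 with 10% heat-inactivated FBS, 1% penicillin and 1% streptomycin, seeded in 96-well plates and exposed to test compounds for 72 h. Viability read with WST-1 reagent. GI50 is the mean ± SEM of three experiments.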

Liver microsomes = assay: Metabolic stability in human liver microsomes assessed as intrinsic clearance; format: ADME, Microsome
Method in brief: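 Pooled human liver microsomes (0.2 mg protein/mL) with test compound at 0.1 or 1 μmol/L, 5 mmol/L NADPH, 100 mmol/L phosphate buffer pH 7.4, 6 mmol/L MgCl2 and 0.1 mmol/L EDTA. Cosolvent was DMSO (0.01 or 0.001 vol%) or methanol (1 vol%). Incubated at 37 °C for a fixed time, n = 1 or 2. Stopped with CH3CN containing internal standard and analysed by LC-MS or LC-MS/MS. Intrinsic clearance calculated from percent remaining.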

[2] = Antiproliferative activity against human HMC1 cells expressing FLT-D835Y mutant after 72 hrs by WST-1 assay; format: functional; conditions: HMC1, 72 h; method in brief: as §1
[3] = Antiproliferative activity against human ML1 cells after 72 hrs by WST-1 assay; format: functional; conditions: ML1, 72 h; method in brief: as §1
MOLM-13 [4] = assay: Antiproliferative activity against human MOLM13 cells after 72 hrs by WST-1 assay; format: functional; conditions: MOLM-13, 72 h; method in brief: as §1
[5] = target: T1, Receptor-type tyrosine-protein kinase FLT3 (Homo sapiens, UniProt P36888); assay: Inhibition of GST-tagged FLT3 by ELISA
T1 sequence (P36888 whole entry): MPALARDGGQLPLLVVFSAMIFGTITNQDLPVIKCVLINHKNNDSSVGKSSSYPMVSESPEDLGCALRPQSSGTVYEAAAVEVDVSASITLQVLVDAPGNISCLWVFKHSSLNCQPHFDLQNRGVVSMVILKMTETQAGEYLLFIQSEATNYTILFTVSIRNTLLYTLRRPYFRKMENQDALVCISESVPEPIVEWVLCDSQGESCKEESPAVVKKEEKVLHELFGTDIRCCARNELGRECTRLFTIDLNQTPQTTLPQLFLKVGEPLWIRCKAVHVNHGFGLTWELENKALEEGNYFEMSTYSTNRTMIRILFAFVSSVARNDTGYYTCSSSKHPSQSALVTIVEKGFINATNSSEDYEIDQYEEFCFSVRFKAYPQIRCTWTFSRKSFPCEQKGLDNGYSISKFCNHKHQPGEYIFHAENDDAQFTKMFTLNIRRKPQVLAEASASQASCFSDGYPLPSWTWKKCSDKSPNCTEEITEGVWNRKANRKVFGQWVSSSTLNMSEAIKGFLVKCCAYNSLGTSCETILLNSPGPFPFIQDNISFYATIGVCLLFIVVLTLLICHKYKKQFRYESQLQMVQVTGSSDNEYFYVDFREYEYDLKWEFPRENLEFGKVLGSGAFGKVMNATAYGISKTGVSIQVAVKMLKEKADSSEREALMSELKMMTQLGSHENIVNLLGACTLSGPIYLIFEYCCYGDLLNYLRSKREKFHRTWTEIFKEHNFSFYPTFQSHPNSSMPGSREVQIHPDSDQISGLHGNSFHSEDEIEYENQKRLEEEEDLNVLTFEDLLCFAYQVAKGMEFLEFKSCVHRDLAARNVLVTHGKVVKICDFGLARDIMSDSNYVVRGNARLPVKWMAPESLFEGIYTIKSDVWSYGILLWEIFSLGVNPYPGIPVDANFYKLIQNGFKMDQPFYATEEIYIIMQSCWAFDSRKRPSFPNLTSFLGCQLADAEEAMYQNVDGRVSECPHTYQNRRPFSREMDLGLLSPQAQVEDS

Mus musculus [6] = assay: Toxicity to human MOLM13 cells xenografted SCID mouse assessed as body weight loss at 200 mg/kg, po bid after 5 days; format: organism-based, MOLM-13; design: dose 200 mg/kg, route oral; conditions: in vivo, 120 h
Method in brief: (§2)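 SCID mice bearing subcutaneous MOLM-13 xenografts, 5 per group, dosed orally b.i.d. for 5 days. […] is the mean tumour volume ratio, treated to control. Regression is the mean tumour volume relative to the initial volume on day 0. Mortality and body weight were also recorded.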

Mus musculus [7] = assay: Toxicity to human MOLM13 cells xenografted SCID mouse assessed as mortality at 50 mg/kg, po bid after 5 days; format: organism-based, MOLM-13; design: dose 50 mg/kg, route oral; conditions: in vivo, 120 h
Method in brief: (§3)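 MOLM-13 cells implanted subcutaneously in SCID mice. Compound given orally twice daily for 5 days at 50, 100 or 200 mg/kg, alongside an untreated control group. Mortality was scored per dose group, together with tumor volume as treated/control ratio and relative to day-0 volume.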

MOLM-13 [8] = assay: Antitumor activity against human MOLM13 cells xenografted in SCID mouse assessed as minimal tumor volume ratio at 100 mg/kg, po bid treated for 5 days measured after 7 days relative to control; format: functional; method in brief: as §2
Mus musculus [9] = assay: Toxicity to human MOLM13 cells xenografted SCID mouse assessed as mortality at 200 mg/kg, po bid after 5 days; format: organism-based, MOLM-13; design: dose 200 mg/kg, route oral; conditions: in vivo, 120 h; method in brief: as §3
Mus musculus [10] = assay: Toxicity to human MOLM13 cells xenografted SCID mouse assessed as mortality at 100 mg/kg, po bid after 5 days; format: organism-based, MOLM-13; design: dose 100 mg/kg, route oral; conditions: in vivo, 120 h; method in brief: as §3
MOLM-13 [11] = assay: Antitumor activity against human MOLM13 cells xenografted in SCID mouse assessed as tumor volume ratio at 200 mg/kg, po bid treated for 5 days measured after 10 days relative to control; format: functional; method in brief: as §2
MOLM-13 [12] = assay: Antitumor activity against human MOLM13 cells xenografted in po dosed SCID mouse assessed as regression tumor volume ratio administered bid for 5 days; format: functional, organism-based; method in brief: as §2
MOLM-13 [13] = assay: Antitumor activity against human MOLM13 cells xenografted in po dosed SCID mouse assessed as tumor volume ratio administered bid for 5 days; format: functional, organism-based; method in brief: as §2
MOLM-13 [14] = assay: Antitumor activity against human MOLM13 cells xenografted in SCID mouse assessed as minimal regressive tumor volume ratio at 100 mg/kg, po bid treated for 5 days measured after 4 days relative to control; format: functional; method in brief: as §2
MOLM-13 [15] = assay: Antitumor activity against human MOLM13 cells xenografted in SCID mouse assessed as minimal regressive tumor volume ratio at 200 mg/kg, po bid treated for 5 days measured after 10 days relative to control; format: functional; method in brief: as §2

Row | Structure (SMILES) | clearance (Liver microsomes) | GI50 (MOLM-13 [4]) | also measured
1 | CCCNc1nc(NCCc2ccncc2)ncc1-c1nnc(CO)o1 | 35 mL/min/kg | 56 nM | GI50 [1]: 76 nM; GI50 [2]: 116 nM; GI50 [3]: 5960 nM
2 | Cc1ccccc1Nc1nc(NCCc2ccncc2)ncc1-c1nnc(C2CC2)o1 | 217 mL/min/kg | 40 nM | pIC50 [5]: 6.87
3 | CCCNc1nc(NCCc2ccncc2)ncc1-c1nnc(CN2CCN(C)CC2)o1 | 81.7 mL/min/kg | 19 nM | GI50 [1]: 37 nM; GI50 [2]: 31 nM; GI50 [3]: > 10000 nM; Activity (Mus musculus [6]): Non-toxic; Activity (Mus musculus [7]): Non-toxic
4 | CCCNc1nc(NCCc2ccncc2)ncc1-c1nnc(CN2CCC(N)CC2)o1 | 50 mL/min/kg | 74 nM | –
5 | CCCNc1nc(NCCc2ccncc2)ncc1-c1nnc(CN2CCN(CCO)CC2)o1 | 50 mL/min/kg | 57 nM | –
6 | CCCNc1nc(NCCc2ccncc2)ncc1-c1nnc(CN2CCNCC2)o1 | 18.3 mL/min/kg | 29 nM | GI50 [1]: 74 nM; GI50 [2]: 65 nM; T/C (MOLM-13 [8]): 0.1; Activity (Mus musculus [9]): Non-toxic; Activity (Mus musculus [10]): Non-toxic; T/C (MOLM-13 [11]): 0.006; Activity (MOLM-13 [12]): Dose-dependent effect; GI50 [3]: 9110 nM; Activity (MOLM-13 [13]): Dose-dependent effect; Ratio (MOLM-13 [14]): 0.571; Activity (Mus musculus [6]): Non-toxic; Activity (Mus musculus [7]): Non-toxic; Ratio (MOLM-13 [15]): 0.098
7 | CS(=O)(=O)CCNc1nc(NCCc2ccncc2)ncc1-c1nnc(C2CC2)o1 | – | 588 nM | pIC50 [5]: 6.29
8 | Oc1ccc(CCNc2ncc(-c3nnc(C4CC4)o3)c(Nc3ccccc3)n2)cc1 | 85 mL/min/kg | 44 nM | –
9 | CCCNc1nc(NCCc2ccncc2)ncc1-c1nnc(CN2CCN(C(C)=O)CC2)o1 | 137 mL/min/kg | 66 nM | –
10 | CCCNc1nc(NCCc2ccncc2)ncc1-c1nnc(CN2C[C@@H](C)N[C@@H](C)C2)o1 | 115 mL/min/kg | 43 nM | –
11 | CC(C)Nc1nc(NCCc2ccncc2)ncc1-c1nnc(CN2CCNCC2)o1 | 25 mL/min/kg | 49 nM | –
12 | CCCNc1nc(NCCc2ccncc2)ncc1-c1nnc(CNCCN(C)C)o1 | 50 mL/min/kg | 78 nM | –
13 | CNc1nc(NCCc2ccncc2)ncc1-c1nnc(C2CC2)o1 | 20 mL/min/kg | 139 nM | pIC50 [5]: 7.46
14 | Nc1ccc(CCNc2ncc(-c3nnc(C4CC4)o3)c(Nc3ccccc3)n2)cc1 | 68.3 mL/min/kg | 287 nM | –
15 | CCOc1nc(NCCc2ccncc2)ncc1-c1nnc(C2CC2)o1 | 23.3 mL/min/kg | 263 nM | pIC50 [5]: 7.10
16 | Cc1cc(CCNc2ncc(-c3nnc(C4CC4)o3)c(Nc3ccccc3)n2)ccn1 | 367 mL/min/kg | 137 nM | –
17 | c1cc(CCNc2ncc(-c3nnc(CN4CCNCC4)o3)c(NC3CCC3)n2)ccn1 | 105 mL/min/kg | 50 nM | –
18 | FCCCNc1nc(NCCc2ccncc2)ncc1-c1nnc(CN2CCNCC2)o1 | 1.67 mL/min/kg | 99 nM | –
19 | c1ccc(Nc2nc(NCCc3ccncc3)ncc2-c2nnc(CN3CCNCC3)o2)cc1 | 38.3 mL/min/kg | 74 nM | –
